Consider four compounds from ChEMBL document CHEMBL5696442, “Discovery of type II inhibitors of TGFβ-activated kinase 1 (TAK1) and mitogen-activated protein kinase kinase kinase kinase 2 (MAP4K2)” (J Med Chem, 2015).

Assay [1] deals with STE20-like serine/threonine-protein kinase (Homo sapiens) (UniProt Q9H2G2). Description: Inhibition of SLK Lys2 labeling site harbouring IIHRDLKAGNILFTLDGDIK in human Huh-7 cell lysate at 1 uM by KiNativ Profiling analysis relative to control. It counts as subcellular.
The target of assay [2] is Serine/threonine-protein kinase WNK1 (Homo sapiens) (UniProt Q9H4A3). As to the kind of experiment: Inhibition of Wnk1 ACT labeling site in human Huh-7 cell lysate at 1 uM by KiNativ Profiling analysis relative to control. The assay is classed as subcellular.
Assay [3] has as its target Serine/threonine-protein kinase ATR (Homo sapiens) (UniProt Q13535). As to the kind of experiment: Inhibition of ATR ATP labeling site in human Huh-7 cell lysate at 1 uM by KiNativ Profiling analysis relative to control. It counts as subcellular.
The target in assay [4] is Ankyrin repeat and protein kinase domain-containing protein 1 (Homo sapiens) (UniProt Q8NFD2). As to the kind of experiment: Inhibition of ANKK1 (unknown origin) at 1 uM by Ambit Kinomescan binding assay relative to control.
Ankyrin repeat and protein kinase domain-containing protein 1 (Homo sapiens), sequence (Q8NFD2 whole entry, the tested form may be a part): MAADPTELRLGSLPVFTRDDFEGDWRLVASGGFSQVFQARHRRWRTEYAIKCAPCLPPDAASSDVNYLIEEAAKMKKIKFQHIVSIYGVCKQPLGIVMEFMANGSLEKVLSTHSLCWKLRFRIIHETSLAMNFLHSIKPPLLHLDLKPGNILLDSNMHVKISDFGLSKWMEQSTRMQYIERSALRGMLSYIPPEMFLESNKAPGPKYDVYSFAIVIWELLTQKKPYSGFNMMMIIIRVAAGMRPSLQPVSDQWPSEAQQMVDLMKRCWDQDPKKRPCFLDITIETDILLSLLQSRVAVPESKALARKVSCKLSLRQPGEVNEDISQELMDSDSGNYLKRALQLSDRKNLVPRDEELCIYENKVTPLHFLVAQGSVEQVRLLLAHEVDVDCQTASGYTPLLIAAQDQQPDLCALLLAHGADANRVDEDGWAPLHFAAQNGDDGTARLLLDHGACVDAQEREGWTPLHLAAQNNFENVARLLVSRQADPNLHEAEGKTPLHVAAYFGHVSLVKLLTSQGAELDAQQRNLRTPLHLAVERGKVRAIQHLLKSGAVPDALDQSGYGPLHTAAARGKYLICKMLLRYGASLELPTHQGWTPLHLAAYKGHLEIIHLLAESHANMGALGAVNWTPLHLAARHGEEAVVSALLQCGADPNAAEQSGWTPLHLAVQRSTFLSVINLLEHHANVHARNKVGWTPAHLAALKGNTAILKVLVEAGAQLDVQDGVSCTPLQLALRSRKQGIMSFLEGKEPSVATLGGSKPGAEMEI
The target in assay [5] is Cyclin-dependent kinase 18 (Homo sapiens) (UniProt Q07002). Description: Inhibition of PCTK3 (unknown origin) at 1 uM by Ambit Kinomescan binding assay relative to control. In short, it runs like this: (§1)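 In vitro ATP-site competition binding assay against a panel of over 420 kinases (KinomeScan), with compound tested at 10 or 1 μM.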
Cyclin-dependent kinase 18 (Homo sapiens), sequence (Q07002 whole entry): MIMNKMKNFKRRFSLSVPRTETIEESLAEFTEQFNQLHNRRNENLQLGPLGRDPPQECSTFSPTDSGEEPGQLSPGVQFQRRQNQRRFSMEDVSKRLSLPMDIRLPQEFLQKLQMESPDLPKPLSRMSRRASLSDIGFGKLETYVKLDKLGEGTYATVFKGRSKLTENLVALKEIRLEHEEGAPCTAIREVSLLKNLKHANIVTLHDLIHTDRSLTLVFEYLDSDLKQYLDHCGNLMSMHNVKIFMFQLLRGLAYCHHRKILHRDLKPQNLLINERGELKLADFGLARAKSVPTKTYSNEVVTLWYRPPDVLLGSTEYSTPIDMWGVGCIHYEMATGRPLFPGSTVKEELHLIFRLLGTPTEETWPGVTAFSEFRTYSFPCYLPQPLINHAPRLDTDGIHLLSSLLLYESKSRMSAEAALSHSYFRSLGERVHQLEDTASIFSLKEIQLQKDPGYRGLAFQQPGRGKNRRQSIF
For assay [6], the target named is Protein kinase C theta type (Homo sapiens) (UniProt Q04759). Description: Inhibition of PRKCQ (unknown origin) at 1 uM by Ambit Kinomescan binding assay relative to control. In short, it runs like this:
as §1

The target in assay [7] is Ribosomal protein S6 kinase alpha-4 (Homo sapiens) (UniProt O75676). As to the kind of experiment: Inhibition of MSK2 domain1 Lys2 labeling site in human A-375 cells at 5 uM by KiNativ Profiling analysis relative to control. It counts as cell-based.
The target of assay [8] is Serine/threonine-protein kinase ULK2 (Homo sapiens) (UniProt Q8IYT8). Description: Inhibition of ULK2 (unknown origin) at 1 uM by Ambit Kinomescan binding assay relative to control.
Assay [9] has as its target Serine/threonine-protein kinase/endoribonuclease IRE1 (Homo sapiens) (UniProt O75460). As to the kind of experiment: Inhibition of ERN1 (unknown origin) at 1 uM by Ambit Kinomescan binding assay relative to control; values are per cent of control.
Assay [10] concerns the target Serine/threonine-protein kinase 32A (Homo sapiens) (UniProt Q8WU08). Description: Inhibition of YANK1 (unknown origin) at 1 uM by Ambit Kinomescan binding assay relative to control; values are per cent of control.
The target in assay [11] is Tyrosine-protein kinase JAK1 (Homo sapiens) (UniProt P23458). Description: Inhibition of JAK1 domain ACT labeling site in human Huh-7 cell lysate at 1 uM by KiNativ Profiling analysis relative to control. It counts as subcellular.
Assay [12] concerns the target Dual specificity mitogen-activated protein kinase kinase 1 (Homo sapiens) (UniProt Q02750). Description: Inhibition of MAP2K1 Lys2 labeling site harbouring DVKPSNILVNSR in human A-375 cells at 5 uM by KiNativ Profiling analysis relative to control. It counts as cell-based.
The target in assay [13] is Cyclin-dependent kinase 17 (Homo sapiens) (UniProt Q00537). As to the kind of experiment: Inhibition of PCTK2 (unknown origin) at 10 uM by Ambit Kinomescan binding assay relative to control.
Cyclin-dependent kinase 17 (Homo sapiens), sequence (Q00537 whole entry, looked up, the tested form may be a part): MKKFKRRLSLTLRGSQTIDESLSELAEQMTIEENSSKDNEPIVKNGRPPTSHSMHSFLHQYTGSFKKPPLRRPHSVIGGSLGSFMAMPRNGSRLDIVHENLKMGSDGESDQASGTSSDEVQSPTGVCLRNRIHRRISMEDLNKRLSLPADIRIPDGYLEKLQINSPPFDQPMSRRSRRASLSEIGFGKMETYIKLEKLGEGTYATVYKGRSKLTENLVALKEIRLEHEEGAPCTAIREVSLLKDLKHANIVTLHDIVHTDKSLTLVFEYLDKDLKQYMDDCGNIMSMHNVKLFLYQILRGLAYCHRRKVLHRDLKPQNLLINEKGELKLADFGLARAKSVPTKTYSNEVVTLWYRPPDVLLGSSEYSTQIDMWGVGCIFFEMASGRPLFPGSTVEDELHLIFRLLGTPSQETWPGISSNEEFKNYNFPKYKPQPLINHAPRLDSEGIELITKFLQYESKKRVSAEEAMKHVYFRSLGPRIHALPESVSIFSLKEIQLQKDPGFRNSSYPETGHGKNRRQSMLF
The target in assay [14] is LIM domain kinase 2 (Homo sapiens) (UniProt P53671). Description: Inhibition of LIMK2 (unknown origin) at 10 uM by Ambit Kinomescan binding assay.
Assay [15] has as its target RAC-alpha serine/threonine-protein kinase (Homo sapiens) (UniProt P31749). Description: Inhibition of AKT1 (unknown origin) at 10 uM by Ambit Kinomescan binding assay.
Assay [16] concerns the target p38 delta/gamma (Homo sapiens) (UniProt O15264+P53778). As to the kind of experiment: Inhibition of p38d/g K2 labeling site in human Huh-7 cells at 1 uM by KiNativ Profiling analysis relative to control. It counts as cell-based.
Assay [17] deals with DNA-dependent protein kinase catalytic subunit (Homo sapiens) (UniProt P78527). Description: Inhibition of PRKDC ATP labeling site harbouring KGGSWIQEINVAEKNWYPR in human Huh-7 cells at 1 uM by KiNativ Profiling analysis relative to control. The assay is classed as cell-based.
In assay [18] the target is Interferon-induced, double-stranded RNA-activated protein kinase (Homo sapiens) (UniProt P19525). Description: Inhibition of PKR ACT labeling site in human Huh-7 cells at 1 uM by KiNativ Profiling analysis relative to control. It counts as cell-based.
Interferon-induced, double-stranded RNA-activated protein kinase (Homo sapiens), sequence (P19525 whole entry): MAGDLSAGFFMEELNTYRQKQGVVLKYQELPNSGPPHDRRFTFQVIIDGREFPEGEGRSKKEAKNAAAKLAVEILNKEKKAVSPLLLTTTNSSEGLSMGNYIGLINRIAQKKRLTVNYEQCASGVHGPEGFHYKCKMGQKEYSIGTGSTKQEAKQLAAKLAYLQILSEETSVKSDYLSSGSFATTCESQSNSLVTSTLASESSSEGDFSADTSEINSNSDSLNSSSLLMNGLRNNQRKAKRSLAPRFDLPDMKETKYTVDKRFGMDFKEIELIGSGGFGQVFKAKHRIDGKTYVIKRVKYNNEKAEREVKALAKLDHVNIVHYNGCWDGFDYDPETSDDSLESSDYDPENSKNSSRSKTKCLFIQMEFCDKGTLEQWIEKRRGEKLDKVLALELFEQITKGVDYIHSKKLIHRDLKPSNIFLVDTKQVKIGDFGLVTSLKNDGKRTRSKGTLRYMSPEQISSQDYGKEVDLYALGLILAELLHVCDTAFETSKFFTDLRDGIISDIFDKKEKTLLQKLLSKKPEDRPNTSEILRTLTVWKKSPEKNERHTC
The target of assay [19] is T1, Mitogen-activated protein kinase kinase kinase kinase 2 (Homo sapiens) (UniProt Q12851).
T1 sequence (whole entry): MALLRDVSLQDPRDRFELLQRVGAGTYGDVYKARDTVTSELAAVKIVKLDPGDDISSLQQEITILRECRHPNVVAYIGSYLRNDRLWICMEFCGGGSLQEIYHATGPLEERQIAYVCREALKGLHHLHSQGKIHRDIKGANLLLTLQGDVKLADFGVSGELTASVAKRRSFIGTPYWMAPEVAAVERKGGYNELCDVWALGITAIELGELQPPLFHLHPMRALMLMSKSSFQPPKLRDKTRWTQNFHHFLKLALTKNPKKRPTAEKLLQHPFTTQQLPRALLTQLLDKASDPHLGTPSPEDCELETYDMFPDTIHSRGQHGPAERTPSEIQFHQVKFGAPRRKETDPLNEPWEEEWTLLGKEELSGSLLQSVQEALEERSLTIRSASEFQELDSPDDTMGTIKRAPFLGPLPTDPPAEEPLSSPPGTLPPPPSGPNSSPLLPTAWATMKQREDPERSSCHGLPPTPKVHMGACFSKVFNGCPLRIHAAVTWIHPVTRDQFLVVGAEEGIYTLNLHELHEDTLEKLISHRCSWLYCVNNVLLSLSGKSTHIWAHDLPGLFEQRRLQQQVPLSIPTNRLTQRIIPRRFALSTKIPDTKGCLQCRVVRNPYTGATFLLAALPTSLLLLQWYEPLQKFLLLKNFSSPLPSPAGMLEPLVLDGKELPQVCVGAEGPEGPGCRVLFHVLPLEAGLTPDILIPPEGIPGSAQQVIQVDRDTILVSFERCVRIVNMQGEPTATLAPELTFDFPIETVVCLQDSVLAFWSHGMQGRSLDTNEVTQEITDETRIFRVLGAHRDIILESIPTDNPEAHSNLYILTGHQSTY
As to the kind of experiment: Inhibition of MAP4K2 Lys2 labeling site in human A-375 cells at 5 uM by KiNativ Profiling analysis relative to control. The assay is classed as cell-based.

The target of assay [20] is Tyrosine-protein kinase FRK (Homo sapiens) (UniProt P42685). As to the kind of experiment: Inhibition of FRK (unknown origin) at 10 uM by Ambit Kinomescan binding assay relative to control.
Assay [21] concerns the target Misshapen-like kinase 1 (Homo sapiens) (UniProt Q8N4C8). As to the kind of experiment: Inhibition of MINK (unknown origin) at 10 uM by Ambit Kinomescan binding assay.
Assay [22] has as its target Microtubule-associated serine/threonine-protein kinase 3 (Homo sapiens) (UniProt O60307). As to the kind of experiment: Inhibition of MAST3 Lys2 labeling site in human A-375 cells at 0.05 uM by KiNativ Profiling analysis relative to control. The assay is classed as cell-based.
A further assay has as its target Ephrin type-A receptor 2 (Homo sapiens, UniProt P29317). As to the kind of experiment: Inhibition of EphA2 ACT labeling site in human A-375 cells at 5 uM by KiNativ Profiling analysis relative to control. It counts as cell-based.

What is called inhibition is the drop in the measured response relative to a control, in per cent. For orientation: residual activity means the activity still measured, relative to the control. Higher therefore signals a small loss of activity.

Structures are written as SMILES. Active and inactive are the calls of the source. No cut-off for these calls is given here.

Ephrin type-A receptor 2, sequence (P29317 whole entry): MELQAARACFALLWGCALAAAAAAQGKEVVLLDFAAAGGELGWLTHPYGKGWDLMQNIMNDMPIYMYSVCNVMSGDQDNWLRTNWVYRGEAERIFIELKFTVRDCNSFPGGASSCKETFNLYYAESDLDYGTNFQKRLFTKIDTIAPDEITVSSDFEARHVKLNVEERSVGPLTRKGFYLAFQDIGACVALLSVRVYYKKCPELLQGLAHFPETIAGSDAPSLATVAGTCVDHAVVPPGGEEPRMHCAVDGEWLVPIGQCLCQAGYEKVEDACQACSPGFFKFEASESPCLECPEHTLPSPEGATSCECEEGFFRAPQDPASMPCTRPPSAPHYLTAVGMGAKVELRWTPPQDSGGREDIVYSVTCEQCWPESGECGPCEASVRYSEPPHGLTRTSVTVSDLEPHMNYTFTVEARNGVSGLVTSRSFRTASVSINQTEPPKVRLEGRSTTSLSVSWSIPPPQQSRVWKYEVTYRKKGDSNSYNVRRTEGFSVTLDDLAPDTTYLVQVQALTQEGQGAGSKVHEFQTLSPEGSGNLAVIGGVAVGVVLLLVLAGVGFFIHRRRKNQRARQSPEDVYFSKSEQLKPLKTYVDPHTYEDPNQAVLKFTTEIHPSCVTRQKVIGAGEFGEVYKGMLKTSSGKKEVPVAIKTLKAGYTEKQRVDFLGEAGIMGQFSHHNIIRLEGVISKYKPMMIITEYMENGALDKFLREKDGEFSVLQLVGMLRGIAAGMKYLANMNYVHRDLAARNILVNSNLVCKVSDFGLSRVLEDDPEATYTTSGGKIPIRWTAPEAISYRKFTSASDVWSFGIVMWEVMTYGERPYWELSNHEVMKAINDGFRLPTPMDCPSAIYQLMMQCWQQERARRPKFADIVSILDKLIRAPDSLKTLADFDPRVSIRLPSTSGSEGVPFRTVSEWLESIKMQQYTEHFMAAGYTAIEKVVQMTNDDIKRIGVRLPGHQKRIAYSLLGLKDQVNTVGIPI
Serine/threonine-protein kinase/endoribonuclease IRE1 (Homo sapiens), sequence (O75460 19-977 limits assumed): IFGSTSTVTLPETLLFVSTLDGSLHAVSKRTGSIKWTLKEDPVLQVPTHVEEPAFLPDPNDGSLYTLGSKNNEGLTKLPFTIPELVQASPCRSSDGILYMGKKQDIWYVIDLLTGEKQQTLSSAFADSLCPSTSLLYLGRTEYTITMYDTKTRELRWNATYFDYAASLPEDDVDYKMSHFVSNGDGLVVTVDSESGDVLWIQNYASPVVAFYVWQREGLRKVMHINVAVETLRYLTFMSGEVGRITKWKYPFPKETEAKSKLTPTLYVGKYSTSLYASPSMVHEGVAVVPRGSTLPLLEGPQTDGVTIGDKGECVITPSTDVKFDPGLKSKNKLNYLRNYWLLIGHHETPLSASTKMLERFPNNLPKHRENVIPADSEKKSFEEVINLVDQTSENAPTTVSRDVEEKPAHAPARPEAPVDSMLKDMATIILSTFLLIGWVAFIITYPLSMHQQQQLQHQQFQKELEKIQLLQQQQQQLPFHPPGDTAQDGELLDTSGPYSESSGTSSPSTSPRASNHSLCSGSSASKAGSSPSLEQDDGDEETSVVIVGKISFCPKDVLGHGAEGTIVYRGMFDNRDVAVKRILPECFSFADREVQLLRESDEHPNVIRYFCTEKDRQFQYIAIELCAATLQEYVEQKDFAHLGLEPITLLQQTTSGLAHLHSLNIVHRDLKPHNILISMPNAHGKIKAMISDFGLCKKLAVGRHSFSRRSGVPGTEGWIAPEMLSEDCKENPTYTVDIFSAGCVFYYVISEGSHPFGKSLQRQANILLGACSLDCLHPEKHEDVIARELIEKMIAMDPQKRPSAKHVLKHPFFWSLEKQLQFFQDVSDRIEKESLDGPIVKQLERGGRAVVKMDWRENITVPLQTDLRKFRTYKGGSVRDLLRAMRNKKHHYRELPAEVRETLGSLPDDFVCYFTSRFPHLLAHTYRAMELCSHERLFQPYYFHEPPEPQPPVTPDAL
Serine/threonine-protein kinase 32A (Homo sapiens), sequence (Q8WU08 whole entry, the tested form may be a part): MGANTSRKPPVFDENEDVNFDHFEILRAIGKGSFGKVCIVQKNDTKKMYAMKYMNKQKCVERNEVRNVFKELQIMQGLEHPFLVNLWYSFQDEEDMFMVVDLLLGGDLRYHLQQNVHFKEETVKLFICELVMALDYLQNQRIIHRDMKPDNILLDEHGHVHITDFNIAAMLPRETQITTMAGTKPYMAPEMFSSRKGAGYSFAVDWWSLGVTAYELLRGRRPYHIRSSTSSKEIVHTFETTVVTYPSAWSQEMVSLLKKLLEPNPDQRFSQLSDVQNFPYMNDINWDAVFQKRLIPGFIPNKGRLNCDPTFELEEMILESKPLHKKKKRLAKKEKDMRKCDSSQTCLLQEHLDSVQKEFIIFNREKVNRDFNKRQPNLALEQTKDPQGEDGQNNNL
Dual specificity mitogen-activated protein kinase kinase 1 (Homo sapiens), sequence (Q02750 whole entry): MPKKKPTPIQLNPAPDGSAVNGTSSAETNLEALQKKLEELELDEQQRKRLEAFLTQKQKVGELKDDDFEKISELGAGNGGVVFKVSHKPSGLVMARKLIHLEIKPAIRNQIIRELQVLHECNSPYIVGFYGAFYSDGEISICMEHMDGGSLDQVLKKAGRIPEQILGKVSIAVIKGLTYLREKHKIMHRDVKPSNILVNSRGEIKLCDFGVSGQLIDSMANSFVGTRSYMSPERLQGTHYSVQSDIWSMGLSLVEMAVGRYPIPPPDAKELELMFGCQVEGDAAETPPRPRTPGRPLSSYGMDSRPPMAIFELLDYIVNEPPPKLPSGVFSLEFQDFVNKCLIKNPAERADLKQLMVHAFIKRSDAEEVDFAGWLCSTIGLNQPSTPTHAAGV

`CNc1cc(Oc2cc(C(=O)Nc3cc(N4CCN(C)CC4)cc(C(F)(F)F)c3)ccc2C)ncn1`: the inhibition in [1] is 24.8%; in [2] it was -6.9%; in assay [3], 5.1%.
On to `CCN1CCN(Cc2ccc(NC(=O)c3ccc(C)c(/C=C/c4cnc5[nH]ccc5c4OC)c3)cc2C(F)(F)F)CC1`, for which the inhibition in assay [4] was determined as 6%; in assay [5], 84%; in [6], 83%; in assay [7] it was 9%; in [8], 81%. In assay [9], this compound had a residual activity of 100%. This compound had a percent of control in assay [10] of 100%.
In the case of `CNc1cc(Oc2cc(C(=O)Nc3cc(-n4cnc(C)c4)cc(C(F)(F)F)c3)ccc2C)ncn1`, in [11], the inhibition amounted to 4.9%.
Regarding `CCN1CCN(Cc2ccc(NC(=O)c3ccc(C)c(Oc4ccnc5[nH]ccc45)c3)cc2C(F)(F)F)CC1`, the inhibition in assay [12] is -10%; in assay [13] it was 0.1%; in assay [16], 25.2%; in assay [17] it was 30.8%; in assay [18], 48.5%; in [19], 94%. Further, the inhibition is 0.7% in assay [20], -3.3% in [22] and 57.7% at Ephrin type-A receptor 2. The inhibition entry in assay [14], in assay [15] and in assay [21] was “inactive” in each case.
